Experiment [1] concerns Radical scavenging activity. The experiment is described as follows: Antioxidant activity assessed as DPPH radical scavenging activity at 1 mM after 5 mins by ESR spectrometric analysis. It counts as functional. In a few lines:
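Reaction mixtures held DPPH and test compound, each at 1.0 mM, both made up in acetonitrile. A control lacked compound. ESR signal was recorded 5 min after mixing at 9.81 GHz with 20 mW microwave power, 0.95 G modulation amplitude and 59 db receiver gain. Values are given as % DPPH scavenging.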
In general terms: Loss of DPPH colour is used to gauge radical scavenging.

The nature of experiment [2]: Antioxidant activity assessed as inhibition of AAPH-induced peroxyl radical formation at 0.3 to 2 uM preincubated for 15 mins followed by AAPH addition measured every 1 min for 120 mins by ORAC-FL assay relative to trolox. It counts as functional. The method, boiled down:
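Fluorescein (70 nM final) and compound (0.3–2 µM, in methanol) were mixed in 75 mM sodium phosphate pH 7.4 and pre-incubated 15 min at 37 °C. AAPH (18 mM final) was then added. Fluorescence (ex 485, em 528 nm) was read every minute for 120 min. Net AUC was taken after subtracting a methanol blank and expressed relative to trolox. Triplicates, at least three independent assays.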

Experiment [3] is described as follows: Antioxidant activity assessed as superoxide radical scavenging activity at 30 uM by cyclic voltammetric analysis. It counts as functional. In a few lines: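 Cyclic voltammetry was run at room temperature with a three-electrode cell in DMSO, with compound at 30 µM final. Scavenging (%) was calculated as [(Ipc blank − Ipc aox)/Ipc blank] × 100 from the cathodic peak current without and with compound. Three replicates; significance was set at p < 0.05.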

Experiment [4] can be described thus: Antioxidant activity assessed as hydroxyl radical scavenging activity at 4 mM after 5 mins by ESR spectrometric analysis. Format: functional. In a few lines:
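Hydroxyl radicals came from a non-catalytic Fenton-type system: DMF, NaOH (3 mM), DMPO spin trap (30 mM final) and 30% H2O2, with compound at 4 mM final. The DMPO-OH adduct was read by X-band ESR (9.7 GHz) at room temperature 5 min after mixing. A control without antioxidant was included. Values are given as % scavenging.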

The nature of experiment [5]: Antioxidant activity assessed as inhibition of AAPH-induced peroxyl radical formation by ORAC-FL assay relative to trolox. It counts as functional. The method, boiled down: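 Peroxyl scavenging in 75 mM sodium phosphate buffer pH 7.4 with fluorescein (70 nM final), using test compounds in methanol from 0.3 to 2 units. The mix was pre-incubated 15 min at 37 °C, then AAPH (18 mM final) was added. Fluorescence (ex 485, em 528 nm) was read every 1 min for 120 min. Net AUC was taken against a methanol blank and expressed relative to trolox standards. Triplicates, ≥3 independent runs.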

Experiment [6] deals with Radical scavenging activity. The experiment is described as follows: Antioxidant activity assessed as DPPH radical scavenging activity measured at 5 mins by ESR spectrometric analysis.

In ChEMBL document CHEMBL2396589, “Remarkable antioxidant properties of a series of hydroxy-3-arylcoumarins” (Bioorg Med Chem, 2013) one finds Activity and fold change (FC) data, which are given here for eleven compounds.

In the case of `Cc1ccc2oc(=O)c(-c3ccc(O)cc3)cc2c1`, the results for the Activity in experiment [1], in experiment [3] and in experiment [4] were 27.7%, 17.4% and 100%, respectively. In addition, the fold change (FC) in experiment [2] worked out at 6.1.

In the case of `Oc1cc(O)c2c(c1)OC(c1ccc(O)c(O)c1)C(O)C2` (stereo not given), in experiment [5], the fold change (FC) was found to be 6.76. The Activity in experiment [6] was determined as 44.5%.

On to `Cc1cccc2cc(-c3cc(O)c(O)c(O)c3)c(=O)oc12`, for which the figures for the Activity in experiment [1], in experiment [3] and in experiment [4] were 100%, 76.5% and 100%, respectively. Besides, the fold change (FC) in experiment [2] turned out to be 5.3.

Take `Cc1cccc2cc(-c3cc(O)cc(O)c3)c(=O)oc12`: the Activity in experiment [1] was found to be 11.2%; in experiment [3] it was 22.6%; in experiment [4] it was 75%. Also, the fold change (FC) in experiment [2] was 5.5.

On to `Cc1cccc2cc(-c3ccc(O)c(O)c3)c(=O)oc12`, for which the Activity in experiment [1] amounted to 66.7%; in experiment [3] it was 77.3%; in experiment [4], 100%. Moreover, the fold change (FC) in experiment [2] amounted to 5.7.

For the compound `O=c1oc2c(O)cccc2cc1-c1ccc(O)cc1`, the Activity in experiment [1] stood at 65.9%; in experiment [3] it was 71.5%; in experiment [4], 100%. In experiment [2], the fold change (FC) amounted to 13.5.

Turning to `Cc1ccc2oc(=O)c(-c3ccccc3O)cc2c1`, the Activity was determined as 10.6% in experiment [1], 25% in experiment [3] and 100% in experiment [4]. Further, in experiment [2], the fold change (FC) was found to be 8.4.

Turning to `Cc1ccc(-c2cc3cccc(O)c3oc2=O)cc1`, the Activity in experiment [1] worked out at 28.6%; in experiment [3], 17.4%; in experiment [4], 16%. The fold change (FC) in experiment [2] came out at 6.3.

In the case of `O=c1c(O)c(-c2ccc(O)c(O)c2)oc2cc(O)cc(O)c12`, in experiment [5], the fold change (FC) amounted to 7.28. The Activity in experiment [6] worked out at 20%.

For the compound `Cc1ccc2oc(=O)c(-c3cccc(O)c3)cc2c1`, the Activity in experiment [1] was determined as 3.4%; in experiment [3], 17.5%; in experiment [4], 5.2%. Moreover, the fold change (FC) in experiment [2] came out at 6.7.

As to `Cc1ccc2oc(=O)c(-c3ccc(O)c(O)c3)cc2c1`, the values for the Activity in experiment [1], in experiment [3] and in experiment [4] were 28.3%, 28.9% and 6.05%, respectively. For the same compound, the fold change (FC) in experiment [2] was 5.3.
